Two compounds from ChEMBL document CHEMBL5107948, “Activity-based protein profiling reveals deubiquitinase and aldehyde dehydrogenase targets of a cyanopyrrolidine probe” (RSC Med Chem, 2021) can be followed below.

The source made the active and inactive calls. The rule behind the calls is not given here. Bounds are passed on as bounds.

Type in all cases: cell-based
Experiment [1] has as its target T1, Glutamine amidotransferase-like class 1 domain-containing protein 3, mitochondrial (Homo sapiens) (UniProt P0DPI2).
T1 sequence (whole entry): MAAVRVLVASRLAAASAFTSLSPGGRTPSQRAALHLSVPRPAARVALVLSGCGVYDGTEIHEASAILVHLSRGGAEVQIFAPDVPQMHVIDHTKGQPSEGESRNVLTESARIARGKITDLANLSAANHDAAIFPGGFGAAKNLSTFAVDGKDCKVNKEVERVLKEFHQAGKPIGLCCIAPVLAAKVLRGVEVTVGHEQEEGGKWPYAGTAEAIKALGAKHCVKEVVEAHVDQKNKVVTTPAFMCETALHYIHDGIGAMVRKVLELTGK
Kind of experiment: Binding affinity to GATD3A in human HEK293 cells at 130 to 500 nM in presence of ABP MT16-205 by LFQ-NanoLC-MS/MS analysis. To be noted: dose 130-500 nM, DDE = dose-dependent effect. Summed up: (§1)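 Competition format: HEK293 cells pre-treated 1 h with competitor or DMSO, then exposed to ABP MT16-205. Lysis in PBS/Triton/SDS buffer, AzRB click ligation, NeutrAvidin pulldown, on-bead TCEP/chloroacetamide treatment and overnight tryptic digestion. Label-free LC-MS/MS; two-sample t-test versus control (n=3, permutation FDR 0.01, S0=1).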

In experiment [2] the target is 4-trimethylaminobutyraldehyde dehydrogenase (Homo sapiens) (UniProt P49189). Kind of experiment: Binding affinity to ALDH9A1 in human HEK293 cells at 130 to 500 nM in presence of ABP MT16-205 by LFQ-NanoLC-MS/MS analysis. To be noted: dose 130-500 nM, DDE = dose-dependent effect. Summed up: as §1
Sequence of 4-trimethylaminobutyraldehyde dehydrogenase (Homo sapiens) (P49189 whole entry): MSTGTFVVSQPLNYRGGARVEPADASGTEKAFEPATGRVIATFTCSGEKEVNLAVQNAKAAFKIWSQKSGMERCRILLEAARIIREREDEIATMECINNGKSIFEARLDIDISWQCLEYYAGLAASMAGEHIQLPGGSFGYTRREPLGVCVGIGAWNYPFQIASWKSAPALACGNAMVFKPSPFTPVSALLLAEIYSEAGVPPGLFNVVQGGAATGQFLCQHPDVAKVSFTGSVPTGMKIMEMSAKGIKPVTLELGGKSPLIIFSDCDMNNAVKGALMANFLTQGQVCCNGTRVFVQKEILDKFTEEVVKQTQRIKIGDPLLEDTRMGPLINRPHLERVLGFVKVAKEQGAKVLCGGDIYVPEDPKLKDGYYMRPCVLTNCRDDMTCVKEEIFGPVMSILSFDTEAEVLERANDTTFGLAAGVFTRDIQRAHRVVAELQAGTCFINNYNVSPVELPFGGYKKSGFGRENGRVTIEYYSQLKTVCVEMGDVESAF
Experiment [3] has the same target. Kind of experiment: Inhibition of ALDH9A1 in human HEK293 cells at 250 nM in presence of ABP MT16-205 by Competitive pulldown based immunoblotting analysis. Put shortly: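 Lysates AzTB-clicked, streptavidin bead pulldown (2 h RT), boiled elution, SDS-PAGE. Target detected by immunoblot: 3% BSA/TBS-T block, primary antibody 1.5 h RT or overnight at 4 °C, HRP secondary, chemiluminescence.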

For experiment [4], the target named is T2, Aldehyde dehydrogenase, mitochondrial (Homo sapiens) (UniProt P05091).
T2 sequence (whole entry): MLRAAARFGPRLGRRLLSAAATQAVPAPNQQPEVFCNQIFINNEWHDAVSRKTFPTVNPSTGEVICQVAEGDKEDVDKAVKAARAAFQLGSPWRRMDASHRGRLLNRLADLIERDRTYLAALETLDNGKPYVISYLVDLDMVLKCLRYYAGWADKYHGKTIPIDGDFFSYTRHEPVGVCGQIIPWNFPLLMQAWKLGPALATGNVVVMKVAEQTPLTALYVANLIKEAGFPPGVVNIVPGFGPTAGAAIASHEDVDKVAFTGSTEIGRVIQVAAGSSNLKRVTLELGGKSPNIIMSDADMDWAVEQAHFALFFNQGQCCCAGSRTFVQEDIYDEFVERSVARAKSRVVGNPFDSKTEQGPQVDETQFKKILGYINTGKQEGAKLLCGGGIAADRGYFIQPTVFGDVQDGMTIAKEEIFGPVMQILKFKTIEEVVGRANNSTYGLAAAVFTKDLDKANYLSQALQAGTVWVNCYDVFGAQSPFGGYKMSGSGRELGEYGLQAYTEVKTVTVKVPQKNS
Kind of experiment: Binding affinity to ALDH2 in human HEK293 cells at 130 to 500 nM in presence of ABP MT16-205 by LFQ-NanoLC-MS/MS analysis. The conditions noted are these: dose 130-500 nM, DDE = dose-dependent effect. Put shortly:
as §1

Experiment [5] addresses T2, Aldehyde dehydrogenase, mitochondrial (Homo sapiens). Kind of experiment: Binding affinity to ALDH2 in human HEK293 cells assessed as fold change at 130 nM incubated for 3 to 6 hrs by LFQ-chemical proteomics analysis. The conditions noted are these: time 3-6 hrs. Summed up:
(§2)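 HEK293 cells exposed to alkyne ABP or DMSO for 3, 6 or 18 h, washed, lysed in PBS/1% Triton X-100/0.1% SDS. Lysates (400 µg, biological triplicates) CuAAC-ligated to AzRB (100 µM, CuSO4 1 mM, TCEP 1 mM, TBTA 100 µM, 1 h RT). NeutrAvidin enrichment, on-bead TCEP/CAA reduction-alkylation, overnight trypsin digest at 37 °C, LC-MS/MS label-free quantification. Two-sample t-test against DMSO (n=3, permutation FDR 0.01, S0=1).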

For experiment [6], the target named is Ubiquitin carboxyl-terminal hydrolase isozyme L1 (Homo sapiens) (UniProt P09936). Kind of experiment: Binding affinity to UCHL1 in human HEK293 cells at 31 nM by TAMRA labelled pulldown based immunoblotting analysis. Put shortly: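 HEK293 cells treated with ABP; lysate (150 µg) CuAAC-ligated to AzTB, precipitated, resuspended. 100 µg incubated with streptavidin magnetic beads 2 h RT, washed with 0.2% SDS/PBS, eluted by boiling 10 min at 95 °C. Eluates run on SDS-PAGE and read by TAMRA in-gel fluorescence or by immunoblot on nitrocellulose with HRP chemiluminescence.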
Sequence of Ubiquitin carboxyl-terminal hydrolase isozyme L1 (Homo sapiens) (P09936 whole entry, looked up): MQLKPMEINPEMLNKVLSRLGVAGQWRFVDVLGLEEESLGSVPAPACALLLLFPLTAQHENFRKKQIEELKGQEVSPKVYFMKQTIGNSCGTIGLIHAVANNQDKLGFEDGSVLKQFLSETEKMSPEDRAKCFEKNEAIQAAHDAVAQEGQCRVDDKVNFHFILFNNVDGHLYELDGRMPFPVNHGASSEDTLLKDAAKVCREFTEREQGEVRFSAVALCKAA
(In western blotting, separated proteins are transferred to a membrane and probed.)

The target is the same in experiment [7]. Kind of experiment: Binding affinity to UCHL1 in human HEK293 cells assessed as fold change at 30 nM incubated for 3 to 18 hrs by LFQ-chemical proteomics analysis. To be noted: time 3-18 hrs. Summed up: as §2
For experiment [8] the target is unchanged. Kind of experiment: Binding affinity to UCHL1 in human HEK293 cells at 40 nM incubated for 3 hrs by In-gel fluorescence analysis. Summed up:
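HEK293 cells given 10–2500 nM ABP for 3, 6 or 18 h. Lysates clicked to AzTB, mixed with Laemmli buffer at 0.31% v/v final BME for 5 min without boiling, resolved on 12% acrylamide gels, imaged by in-gel TAMRA fluorescence.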

Experiment [9] deals with T1, Glutamine amidotransferase-like class 1 domain-containing protein 3, mitochondrial (Homo sapiens). Kind of experiment: Binding affinity to GATD3A in human HEK293 cells assessed as fold change at 130 nM incubated for 3 to 6 hrs by LFQ-chemical proteomics analysis. To be noted: time 3-6 hrs. Put shortly:
as §2

Experiment [10] concerns the target 4-trimethylaminobutyraldehyde dehydrogenase (Homo sapiens) (UniProt P49189). Kind of experiment: Binding affinity to ALDH9A1 in human HEK293 cells assessed as fold change at 130 nM incubated for 3 to 6 hrs by LFQ-chemical proteomics analysis. To be noted: time 3-6 hrs. Summed up:
as §2

The target of experiment [11] is T1, Glutamine amidotransferase-like class 1 domain-containing protein 3, mitochondrial (Homo sapiens). Kind of experiment: Binding affinity to GATD3A in human HEK293 cells assessed as fold change at 30 nM incubated for 3 to 18 hrs by LFQ-chemical proteomics analysis. The conditions noted are these: time 3-18 hrs. Summed up:
as §2

On to `N#CN1CC[C@H](C(=O)Nc2ncc(-c3ccccc3)s2)C1`, for which the Activity result in [1], in [2] and in experiment [4] was “Dde” in each case. Also, the inhibition result in [3] was “Active”.
As to `C#Cc1ccc(-c2cnc(NC(=O)[C@H]3CCN(C#N)C3)s2)cc1`, the fold change (FC) in experiment [5] was above 64; in [7], above 16; in [9], above 64; in experiment [10], above 64; in experiment [11] it was above 16. Also, the result in [6] and in [8] was Active.
